Experimental data reported in ChEMBL document CHEMBL4406921, “Discovery of Axelopran (TD-1211): A Peripherally Restricted μ-Opioid Receptor Antagonist” (ACS Med Chem Lett, 2019).

target: Delta-type opioid receptor (Homo sapiens, UniProt P41143); test: Displacement of [3H]-DPN from recombinant human delta opioid receptor expressed in CHO-K1 cell membranes by radioligand binding assay; conditions: not given
Procedure, shortened: (§1)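 Membranes from CHO-K1 cells stably transfected with human recombinant μ or δ receptor, or guinea pig κ receptor; competition with [3H]-DPN radioligand; affinity reported as pKi.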

Chain of Delta-type opioid receptor (P41143 whole entry): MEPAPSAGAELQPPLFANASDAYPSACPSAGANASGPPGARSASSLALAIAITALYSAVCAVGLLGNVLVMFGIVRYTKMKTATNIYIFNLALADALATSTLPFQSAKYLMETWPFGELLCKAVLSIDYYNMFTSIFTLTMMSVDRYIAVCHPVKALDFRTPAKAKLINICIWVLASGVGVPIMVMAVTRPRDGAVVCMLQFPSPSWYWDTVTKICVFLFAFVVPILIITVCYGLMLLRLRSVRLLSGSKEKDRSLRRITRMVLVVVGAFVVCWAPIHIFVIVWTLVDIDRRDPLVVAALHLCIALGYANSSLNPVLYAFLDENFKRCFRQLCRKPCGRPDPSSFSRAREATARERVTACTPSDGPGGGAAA

Going from CC(C)NC(=O)N(CCN1[C@@H]2CC[C@H]1C[C@@H](c1cccc(C(N)=O)c1)C2)CC1CCCCC1 to COC(=O)N(CCN1[C@@H]2CC[C@H]1C[C@@H](c1cccc(C(N)=O)c1)C2)CC1CCCCC1, the Ki rises from 1.26 nM to 2.51 nM (2-fold). The first binds more tightly here.

Going from NC(=O)c1cccc([C@H]2C[C@H]3CC[C@@H](C2)N3CCN(CCc2ccccc2)C(=O)CO)c1 to CCCCCCN(CCN1[C@@H]2CC[C@H]1C[C@@H](c1cccc(C(N)=O)c1)C2)C(=O)CO, the Ki rises from 20 nM to 63.1 nM (3.2-fold). The first binds more tightly here.

Compared with CCC(CC)CN(CCCCCN1[C@@H]2CC[C@H]1C[C@@H](c1cccc(C(N)=O)c1)C2)C(=O)CO, CC(C)(C)C(=O)N(CCN1[C@@H]2CC[C@H]1C[C@@H](c1cccc(C(N)=O)c1)C2)CC1CCCCC1 is 10-fold lower in Ki: 20 nM for the first, 2 nM for the second.

target: Kappa-type opioid receptor (Cavia porcellus, UniProt P41144); test: Displacement of [3H]-DPN from guinea pig kappa opioid receptor expressed in CHO-K1 cell membranes by radioligand binding assay; conditions: not given; procedure, shortened: as §1
Sequence (P41144 whole entry): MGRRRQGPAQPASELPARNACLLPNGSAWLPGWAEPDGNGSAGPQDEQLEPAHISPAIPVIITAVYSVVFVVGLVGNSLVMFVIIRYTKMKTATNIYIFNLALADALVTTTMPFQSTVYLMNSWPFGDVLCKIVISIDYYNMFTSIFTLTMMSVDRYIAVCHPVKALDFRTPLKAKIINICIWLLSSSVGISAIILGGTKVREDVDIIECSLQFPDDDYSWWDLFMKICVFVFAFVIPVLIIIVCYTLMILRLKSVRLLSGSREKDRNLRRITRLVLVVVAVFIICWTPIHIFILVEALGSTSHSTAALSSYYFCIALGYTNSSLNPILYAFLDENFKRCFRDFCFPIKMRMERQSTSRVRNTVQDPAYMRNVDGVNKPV

CC(C)NC(=O)N(CCN1[C@@H]2CC[C@H]1C[C@@H](c1cccc(C(N)=O)c1)C2)CC1CCCCC1 and COC(=O)N(CCN1[C@@H]2CC[C@H]1C[C@@H](c1cccc(C(N)=O)c1)C2)CC1CCCCC1 are within 1.5-fold of each other in Ki: 0.158 nM for the first, 0.2 nM for the second.

Going from CCCCCCN(CCN1[C@@H]2CC[C@H]1C[C@@H](c1cccc(C(N)=O)c1)C2)C(=O)CO to CC(C)(C)C(=O)N(CCN1[C@@H]2CC[C@H]1C[C@@H](c1cccc(C(N)=O)c1)C2)CC1CCCCC1, the Ki falls from 3.16 nM to 0.158 nM (20-fold). The second binds more tightly here.

test system: not listed separately; test: Permeability coefficient, Kp in human Caco2 cells; type: ADME, cell-based; conditions: Caco-2, read-out: Kp

Going from CC(C)NC(=O)N(CCN1[C@@H]2CC[C@H]1C[C@@H](c1cccc(C(N)=O)c1)C2)CC1CCCCC1 to CCCCCCN(CCN1[C@@H]2CC[C@H]1C[C@@H](c1cccc(C(N)=O)c1)C2)C(=O)CO, the Papp rises from 360 nm/s to 450 nm/s.

For NC(=O)c1cccc([C@H]2C[C@H]3CC[C@@H](C2)N3CCN(CCc2ccccc2)C(=O)CO)c1, the Papp was 160 nm/s.

test system: not listed separately; test: Half life in rat liver microsomes at 3 uM; type: ADME, Microsome; conditions: not given

Going from CC(C)NC(=O)N(CCN1[C@@H]2CC[C@H]1C[C@@H](c1cccc(C(N)=O)c1)C2)CC1CCCCC1 to COC(=O)N(CCN1[C@@H]2CC[C@H]1C[C@@H](c1cccc(C(N)=O)c1)C2)CC1CCCCC1, the half-life at 3 µM falls from 20 min to 2 min (10-fold).

Going from NC(=O)c1cccc([C@H]2C[C@H]3CC[C@@H](C2)N3CCN(CCc2ccccc2)C(=O)CO)c1 to CCCCCCN(CCN1[C@@H]2CC[C@H]1C[C@@H](c1cccc(C(N)=O)c1)C2)C(=O)CO, the half-life at 3 µM rises from 34 min to 71 min (2.1-fold).

First: CCC(CC)CN(CCCCCN1[C@@H]2CC[C@H]1C[C@@H](c1cccc(C(N)=O)c1)C2)C(=O)CO
Second: CC(C)(C)C(=O)N(CCN1[C@@H]2CC[C@H]1C[C@@H](c1cccc(C(N)=O)c1)C2)CC1CCCCC1
The half-life at 3 µM of the first is 2.3-fold higher: 28 min for the first, 12 min for the second.

target: T1, Mu-type opioid receptor (Homo sapiens, UniProt P35372); test: Antagonist activity at human recombinant mu opioid receptor expressed in CHO-K1 cell membranes assessed as intrinsic activity at 10 pM to 20 uM incubated for 30 mins in presence of Eu-GTP by DELFIA GTP binding assay relative to DAMGO; conditions: not given
T1 sequence (P35372 whole entry): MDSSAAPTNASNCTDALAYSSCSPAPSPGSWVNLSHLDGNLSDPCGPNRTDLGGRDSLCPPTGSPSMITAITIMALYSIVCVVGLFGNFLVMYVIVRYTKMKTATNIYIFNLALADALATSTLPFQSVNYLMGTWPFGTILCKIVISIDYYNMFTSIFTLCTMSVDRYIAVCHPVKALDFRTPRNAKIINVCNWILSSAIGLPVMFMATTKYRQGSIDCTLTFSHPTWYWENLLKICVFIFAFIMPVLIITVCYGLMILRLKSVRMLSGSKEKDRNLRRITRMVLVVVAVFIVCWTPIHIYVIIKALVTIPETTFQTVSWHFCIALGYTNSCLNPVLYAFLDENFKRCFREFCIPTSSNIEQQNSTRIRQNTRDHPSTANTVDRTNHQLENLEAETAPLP

First: CC(C)NC(=O)N(CCN1[C@@H]2CC[C@H]1C[C@@H](c1cccc(C(N)=O)c1)C2)CC1CCCCC1
Second: COC(=O)N(CCN1[C@@H]2CC[C@H]1C[C@@H](c1cccc(C(N)=O)c1)C2)CC1CCCCC1
The Intrinsic activity of the first is higher: 21% for the first, 7% for the second.

Compared with CCC(CC)CN(CCCCCN1[C@@H]2CC[C@H]1C[C@@H](c1cccc(C(N)=O)c1)C2)C(=O)CO, CCCCCCN(CCN1[C@@H]2CC[C@H]1C[C@@H](c1cccc(C(N)=O)c1)C2)C(=O)CO is lower in Intrinsic activity: 1% for the first, -9% for the second.

In the case of CC(C)(C)C(=O)N(CCN1[C@@H]2CC[C@H]1C[C@@H](c1cccc(C(N)=O)c1)C2)CC1CCCCC1, the Intrinsic activity is reported as 3%.

test system: not listed separately; test: Half life in human liver microsomes at 3 uM; type: ADME, Microsome; conditions: not given

NC(=O)c1cccc([C@H]2C[C@H]3CC[C@@H](C2)N3CCN(CCc2ccccc2)C(=O)CO)c1 and CCCCCCN(CCN1[C@@H]2CC[C@H]1C[C@@H](c1cccc(C(N)=O)c1)C2)C(=O)CO are the same in half-life at 3 µM: 90 min for the first, 90 min for the second.

Compared with CCC(CC)CN(CCCCCN1[C@@H]2CC[C@H]1C[C@@H](c1cccc(C(N)=O)c1)C2)C(=O)CO, COC(=O)N(CCN1[C@@H]2CC[C@H]1C[C@@H](c1cccc(C(N)=O)c1)C2)CC1CCCCC1 is 1.7-fold lower in half-life at 3 µM: 12 min for the first, 7 min for the second.

In the case of CC(C)(C)C(=O)N(CCN1[C@@H]2CC[C@H]1C[C@@H](c1cccc(C(N)=O)c1)C2)CC1CCCCC1, the half-life at 3 µM is reported as 9 min.

target: T1, Mu-type opioid receptor; test: Displacement of [3H]-DPN from recombinant human mu opioid receptor expressed in CHO-K1 cell membranes by radioligand binding assay; conditions: not given; procedure, shortened: as §1

Going from CC(C)NC(=O)N(CCN1[C@@H]2CC[C@H]1C[C@@H](c1cccc(C(N)=O)c1)C2)CC1CCCCC1 to COC(=O)N(CCN1[C@@H]2CC[C@H]1C[C@@H](c1cccc(C(N)=O)c1)C2)CC1CCCCC1, the Ki falls from 0.2 nM to 0.126 nM (1.6-fold).

CCC(CC)CN(CCCCCN1[C@@H]2CC[C@H]1C[C@@H](c1cccc(C(N)=O)c1)C2)C(=O)CO and CCCCCCN(CCN1[C@@H]2CC[C@H]1C[C@@H](c1cccc(C(N)=O)c1)C2)C(=O)CO are within 1.5-fold of each other in Ki: 0.631 nM for the first, 0.794 nM for the second.

Work on CC(C)(C)C(=O)N(CCN1[C@@H]2CC[C@H]1C[C@@H](c1cccc(C(N)=O)c1)C2)CC1CCCCC1 yielded a Ki of 0.126 nM.

test system: not listed separately; test: Half life in dog liver microsomes at 3 uM; type: ADME, Canis lupus familiaris, Microsome; conditions: not given

Going from CC(C)NC(=O)N(CCN1[C@@H]2CC[C@H]1C[C@@H](c1cccc(C(N)=O)c1)C2)CC1CCCCC1 to COC(=O)N(CCN1[C@@H]2CC[C@H]1C[C@@H](c1cccc(C(N)=O)c1)C2)CC1CCCCC1, the half-life at 3 µM falls from 14 min to 2 min (7-fold).

Going from NC(=O)c1cccc([C@H]2C[C@H]3CC[C@@H](C2)N3CCN(CCc2ccccc2)C(=O)CO)c1 to CCCCCCN(CCN1[C@@H]2CC[C@H]1C[C@@H](c1cccc(C(N)=O)c1)C2)C(=O)CO, the half-life at 3 µM falls from 61 min to 11 min (5.5-fold).

Compared with CCC(CC)CN(CCCCCN1[C@@H]2CC[C@H]1C[C@@H](c1cccc(C(N)=O)c1)C2)C(=O)CO, CC(C)(C)C(=O)N(CCN1[C@@H]2CC[C@H]1C[C@@H](c1cccc(C(N)=O)c1)C2)CC1CCCCC1 is 9.5-fold lower in half-life at 3 µM: 19 min for the first, 2 min for the second.
